Columns and labels:
Format in all cases: functional
Pseudomonas aeruginosa [1] = test: Antimicrobial activity against extended spectrum beta-lactamases-producing Pseudomonas aeruginosa 10-18 after 18-24 hrs by two-fold serial dilution method
How it was run: (§1)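 Agar-medium twofold serial dilution against Gram-positive and Gram-negative strains; MIC taken as the lowest compound concentration giving complete inhibition of bacterial growth after incubation at 35 °C for 18-24 h.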

[2] = test system: Staphylococcus epidermidis; test: Antimicrobial activity against extended spectrum beta-lactamases-producing methicillin-sensitive Staphylococcus epidermidis 10-13 after 18-24 hrs by two-fold serial dilution method; how it was run: as §1
Pseudomonas aeruginosa [3] = test: Antimicrobial activity against extended spectrum beta-lactamases-producing Pseudomonas aeruginosa 10-9 after 18-24 hrs by two-fold serial dilution method; how it was run: as §1
[4] = test system: Staphylococcus epidermidis; test: Antimicrobial activity against extended spectrum beta-lactamases-producing methicillin-resistant Staphylococcus epidermidis 10-13 after 18-24 hrs by two-fold serial dilution method
How it was run: (§2)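 Agar twofold serial dilution MIC against clinical isolates. MIC was taken as the lowest concentration giving complete inhibition of bacterial growth after incubation at 35 °C for 18-24 h.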

Pseudomonas aeruginosa [5] = test: Antimicrobial activity against extended spectrum beta-lactamases-producing Pseudomonas aeruginosa 10-20 after 18-24 hrs by two-fold serial dilution method; how it was run: as §1
Enterococcus faecalis [6] = test: Antimicrobial activity against Enterococcus faecalis 10-5 after 18-24 hrs by two-fold serial dilution method; how it was run: as §1
Staphylococcus aureus [7] = test: Antimicrobial activity against extended spectrum beta-lactamases-producing methicillin-sensitive Staphylococcus aureus 10-14 after 18-24 hrs by two-fold serial dilution method; how it was run: as §1
Escherichia coli [8] = test: Antimicrobial activity against extended spectrum beta-lactamases-producing Escherichia coli 10-2 after 18-24 hrs by two-fold serial dilution method; how it was run: as §1
Escherichia coli [9] = test: Antimicrobial activity against Escherichia coli 10-1 after 18-24 hrs by two-fold serial dilution method; how it was run: as §1
Klebsiella pneumoniae [10] = test: Antimicrobial activity against Klebsiella pneumoniae 10-3 after 18-24 hrs by two-fold serial dilution method; how it was run: as §1
Staphylococcus aureus [11] = test: Antimicrobial activity against methicillin-resistant Staphylococcus aureus clinical isolate after 18-24 hrs by two-fold serial dilution method; how it was run: as §2
Pseudomonas aeruginosa [12] = test: Antimicrobial activity against extended spectrum beta-lactamases-producing Pseudomonas aeruginosa 10-15 after 18-24 hrs by two-fold serial dilution method; how it was run: as §1
Enterococcus faecalis [13] = test: Antimicrobial activity against Enterococcus faecalis 10-6 after 18-24 hrs by two-fold serial dilution method; how it was run: as §1
Klebsiella pneumoniae [14] = test: Antimicrobial activity against extended spectrum beta-lactamases-producing Klebsiella pneumoniae 10-3 after 18-24 hrs by two-fold serial dilution method; how it was run: as §1
Escherichia coli [15] = test: Antimicrobial activity against Escherichia coli 10-3 after 18-24 hrs by two-fold serial dilution method; how it was run: as §1
Staphylococcus aureus [16] = test: Antimicrobial activity against Staphylococcus aureus ATCC […] after 18-24 hrs by two-fold serial dilution method; how it was run: as §1
Staphylococcus aureus [17] = test: Antimicrobial activity against extended spectrum beta-lactamases-producing methicillin-sensitive Staphylococcus aureus 10-13 after 18-24 hrs by two-fold serial dilution method; how it was run: as §1
Escherichia coli [18] = test: Antimicrobial activity against Escherichia coli ATCC 25922 after 18-24 hrs by two-fold serial dilution method; how it was run: as §1
Escherichia coli [19] = test: Antimicrobial activity against Escherichia coli 10-2 after 18-24 hrs by two-fold serial dilution method; how it was run: as §1
Klebsiella pneumoniae [20] = test: Antimicrobial activity against Klebsiella pneumoniae 10-4 after 18-24 hrs by two-fold serial dilution method; how it was run: as §1
Streptococcus pneumoniae [21] = test: Antimicrobial activity against extended spectrum beta-lactamases-producing Streptococcus pneumoniae 10-1 after 18-24 hrs by two-fold serial dilution method; how it was run: as §1
Enterococcus faecium [22] = test: Antimicrobial activity against Enterococcus faecium 10-5 after 18-24 hrs by two-fold serial dilution method; how it was run: as §1
Klebsiella pneumoniae [23] = test: Antimicrobial activity against extended spectrum beta-lactamases-producing Klebsiella pneumoniae 10-1 after 18-24 hrs by two-fold serial dilution method; how it was run: as §1
Klebsiella pneumoniae [24] = test: Antimicrobial activity against Klebsiella pneumoniae 10-2 after 18-24 hrs by two-fold serial dilution method; how it was run: as §1
Staphylococcus aureus [25] = test: Antimicrobial activity against extended spectrum beta-lactamases-producing methicillin-resistant Staphylococcus aureus 10-15 after 18-24 hrs by two-fold serial dilution method; how it was run: as §2
Staphylococcus aureus [26] = test: Antimicrobial activity against extended spectrum beta-lactamases-producing methicillin-resistant Staphylococcus aureus 10-11 after 18-24 hrs by two-fold serial dilution method; how it was run: as §2
Escherichia coli [27] = test: Antimicrobial activity against extended spectrum beta-lactamases-producing Escherichia coli 10-3 after 18-24 hrs by two-fold serial dilution method; how it was run: as §1
Pseudomonas aeruginosa [28] = test: Antimicrobial activity against extended spectrum beta-lactamases-producing Pseudomonas aeruginosa 10-5 after 18-24 hrs by two-fold serial dilution method; how it was run: as §1
Pseudomonas aeruginosa [29] = test: Antimicrobial activity against Pseudomonas aeruginosa 10-12 after 18-24 hrs by two-fold serial dilution method; how it was run: as §1
Enterococcus faecium [30] = test: Antimicrobial activity against Enterococcus faecium 10-9 after 18-24 hrs by two-fold serial dilution method; how it was run: as §1
Escherichia coli [31] = test: Antimicrobial activity against extended spectrum beta-lactamases-producing Escherichia coli 10-4 after 18-24 hrs by two-fold serial dilution method; how it was run: as §1
Enterococcus faecalis [32] = test: Antimicrobial activity against Enterococcus faecalis 10-7 after 18-24 hrs by two-fold serial dilution method; how it was run: as §1
[33] = test system: Staphylococcus epidermidis; test: Antimicrobial activity against extended spectrum beta-lactamases-producing methicillin-sensitive Staphylococcus epidermidis 10-11 after 18-24 hrs by two-fold serial dilution method; how it was run: as §1
[34] = test system: Staphylococcus epidermidis; test: Antimicrobial activity against extended spectrum beta-lactamases-producing methicillin-resistant Staphylococcus epidermidis 10-10 after 18-24 hrs by two-fold serial dilution method; how it was run: as §2
Klebsiella pneumoniae [35] = test: Antimicrobial activity against extended spectrum beta-lactamases-producing Klebsiella pneumoniae 10-2 after 18-24 hrs by two-fold serial dilution method; how it was run: as §1
[36] = test system: Staphylococcus epidermidis; test: Antimicrobial activity against extended spectrum beta-lactamases-producing methicillin-sensitive Staphylococcus epidermidis 10-15 after 18-24 hrs by two-fold serial dilution method; how it was run: as §1
Streptococcus pneumoniae [37] = test: Antimicrobial activity against extended spectrum beta-lactamases-producing Streptococcus pneumoniae 10-4 after 18-24 hrs by two-fold serial dilution method; how it was run: as §1

`COc1cccc(CO/N=C2\CN(c3nc4c(cc3F)c(=O)c(C(=O)O)cn4C3CC3)CC2CN)c1OC.CS(=O)(=O)O` (racemic) showed an MIC (Pseudomonas aeruginosa [1]) of 4 µg/mL, an MIC [2] of 0.06 µg/mL and an MIC (Pseudomonas aeruginosa [3]) of 4 µg/mL. The MIC [4] was 0.25 µg/mL, the MIC (Pseudomonas aeruginosa [5]) was 8 µg/mL and the MIC (Enterococcus faecalis [6]) was 0.25 µg/mL. It also gave an MIC (Staphylococcus aureus [7]) of 0.06 µg/mL, an MIC (Escherichia coli [8]) greater than 128 µg/mL and an MIC (Escherichia coli [9]) greater than 128 µg/mL. For the same molecule, the MIC (Klebsiella pneumoniae [10]) was 2 µg/mL, the MIC50 (Staphylococcus aureus [11]) was 1 µg/mL and the MIC90 (Staphylococcus aureus [11]) was 4 µg/mL. It also gave an MIC (Pseudomonas aeruginosa [12]) of 8 µg/mL, an MIC (Enterococcus faecalis [13]) of 4 µg/mL and an MIC (Klebsiella pneumoniae [14]) greater than 128 µg/mL. The MIC (Escherichia coli [15]) was 16 µg/mL, the MIC (Staphylococcus aureus [16]) was 0.015 µg/mL and the MIC (Staphylococcus aureus [17]) was 0.03 µg/mL. The MIC (Escherichia coli [18]) was 0.125 µg/mL, the MIC (Escherichia coli [19]) was 16 µg/mL and the MIC (Klebsiella pneumoniae [20]) was greater than 128 µg/mL. It also gave an MIC (Streptococcus pneumoniae [21]) of 0.125 µg/mL, an MIC (Enterococcus faecium [22]) of 4 µg/mL and an MIC (Klebsiella pneumoniae [23]) greater than 128 µg/mL. The MIC (Klebsiella pneumoniae [24]) was 128 µg/mL, the MIC (Staphylococcus aureus [25]) was 4 µg/mL and the MIC (Staphylococcus aureus [26]) was 1 µg/mL. For the same molecule, the MIC (Escherichia coli [27]) was 32 µg/mL, the MIC (Pseudomonas aeruginosa [28]) was 4 µg/mL and the MIC (Pseudomonas aeruginosa [29]) was 8 µg/mL. The MIC (Enterococcus faecium [30]) was 4 µg/mL, the MIC (Escherichia coli [31]) was 2 µg/mL and the MIC (Enterococcus faecalis [32]) was 1 µg/mL. For the same molecule, the MIC [33] was 0.25 µg/mL, the MIC [34] was 0.5 µg/mL and the MIC (Klebsiella pneumoniae [35]) was greater than 128 µg/mL. It also gave an MIC [36] of 4 µg/mL and an MIC (Streptococcus pneumoniae [37]) of 0.06 µg/mL.
Work on `COc1cc(CO/N=C2\CN(c3nc4c(cc3F)c(=O)c(C(=O)O)cn4C3CC3)CC2CN)ccc1OCc1ccccc1.CS(=O)(=O)O` (racemic) yielded an MIC (Pseudomonas aeruginosa [1]) of 16 µg/mL, an MIC [2] of 2 µg/mL and an MIC (Pseudomonas aeruginosa [3]) of 16 µg/mL. It also gave an MIC [4] of 1 µg/mL, an MIC (Pseudomonas aeruginosa [5]) of 0.06 µg/mL and an MIC (Enterococcus faecalis [6]) of 4 µg/mL. It also gave an MIC (Staphylococcus aureus [7]) of less than 0.008 µg/mL, an MIC (Escherichia coli [8]) greater than 128 µg/mL and an MIC (Escherichia coli [9]) greater than 128 µg/mL. For the same molecule, the MIC (Klebsiella pneumoniae [10]) was 32 µg/mL, the MIC (Pseudomonas aeruginosa [12]) was 32 µg/mL and the MIC (Enterococcus faecalis [13]) was 8 µg/mL. For the same molecule, the MIC (Klebsiella pneumoniae [14]) was greater than 128 µg/mL, the MIC (Escherichia coli [15]) was greater than 128 µg/mL and the MIC (Staphylococcus aureus [16]) was less than 0.008 µg/mL. It also gave an MIC (Staphylococcus aureus [17]) of 4 µg/mL, an MIC (Escherichia coli [18]) of 2 µg/mL and an MIC (Escherichia coli [19]) of 16 µg/mL. For the same molecule, the MIC (Klebsiella pneumoniae [20]) was greater than 128 µg/mL, the MIC (Streptococcus pneumoniae [21]) was 4 µg/mL and the MIC (Enterococcus faecium [22]) was 16 µg/mL. For the same molecule, the MIC (Klebsiella pneumoniae [23]) was greater than 128 µg/mL, the MIC (Klebsiella pneumoniae [24]) was greater than 128 µg/mL and the MIC (Staphylococcus aureus [25]) was 0.5 µg/mL. The MIC (Staphylococcus aureus [26]) was 4 µg/mL, the MIC (Escherichia coli [27]) was greater than 128 µg/mL and the MIC (Pseudomonas aeruginosa [28]) was 16 µg/mL. For the same molecule, the MIC (Pseudomonas aeruginosa [29]) was less than 0.008 µg/mL, the MIC (Enterococcus faecium [30]) was 16 µg/mL and the MIC (Escherichia coli [31]) was 32 µg/mL. The MIC (Enterococcus faecalis [32]) was 4 µg/mL, the MIC [33] was 8 µg/mL and the MIC [34] was 4 µg/mL. For the same molecule, the MIC (Klebsiella pneumoniae [35]) was greater than 128 µg/mL, the MIC [36] was 8 µg/mL and the MIC (Streptococcus pneumoniae [37]) was 16 µg/mL.

From ChEMBL document CHEMBL2062435, “Synthesis and in vitro antibacterial activity of gemifloxacin derivatives containing a substituted benzyloxime moiety” (2012)
